# The source made the active and inactive calls.
# Legend:
# [1] = target: T1, Androgen receptor (Homo sapiens) (UniProt P10275); assay: Inhibition of androgen receptor in human LNCAP cells assessed as decrease in TMPRSS2 mRNA expression at 5 uM by RT-PCR analysis relative to control; type: cell-based
# T1 sequence (whole entry): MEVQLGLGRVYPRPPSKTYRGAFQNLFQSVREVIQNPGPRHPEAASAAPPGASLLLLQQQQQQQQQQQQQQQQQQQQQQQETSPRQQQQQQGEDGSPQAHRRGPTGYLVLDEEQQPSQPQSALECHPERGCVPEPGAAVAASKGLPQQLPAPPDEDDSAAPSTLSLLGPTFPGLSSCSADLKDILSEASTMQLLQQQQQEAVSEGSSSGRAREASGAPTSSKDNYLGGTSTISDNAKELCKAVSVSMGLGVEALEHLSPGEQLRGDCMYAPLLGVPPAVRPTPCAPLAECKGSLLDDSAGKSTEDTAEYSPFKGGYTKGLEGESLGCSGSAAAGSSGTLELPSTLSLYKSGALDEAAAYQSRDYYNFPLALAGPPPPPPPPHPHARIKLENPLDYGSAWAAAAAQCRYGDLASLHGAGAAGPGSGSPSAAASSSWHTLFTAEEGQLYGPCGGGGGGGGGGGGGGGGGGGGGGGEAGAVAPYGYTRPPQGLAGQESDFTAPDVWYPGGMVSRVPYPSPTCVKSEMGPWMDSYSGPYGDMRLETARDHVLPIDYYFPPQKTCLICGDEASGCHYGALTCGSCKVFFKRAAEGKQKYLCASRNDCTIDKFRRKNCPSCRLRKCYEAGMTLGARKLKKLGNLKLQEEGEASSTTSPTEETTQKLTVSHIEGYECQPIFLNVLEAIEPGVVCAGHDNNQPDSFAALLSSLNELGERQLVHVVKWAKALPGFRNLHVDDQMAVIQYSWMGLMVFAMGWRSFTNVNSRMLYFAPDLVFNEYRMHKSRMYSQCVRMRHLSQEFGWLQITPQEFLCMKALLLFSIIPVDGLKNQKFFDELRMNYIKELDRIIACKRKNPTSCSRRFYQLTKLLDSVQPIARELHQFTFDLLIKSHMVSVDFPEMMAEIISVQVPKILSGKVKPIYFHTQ
# Outline: (§1)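 LNCaP cells grown in RPMI 1640 with 10% FBS at 37°C. Transcript levels measured by real-time RT-PCR with rRNA as the reference gene. Relative RNA calculated from threshold cycles by the comparative Ct method.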
# [2] = target: T1, Androgen receptor (Homo sapiens); assay: Inhibition of androgen receptor in human LNCAP cells assessed as decrease in PSA mRNA expression at 5 uM by RT-PCR analysis relative to control; type: cell-based; outline: as §1
# [3] = test system: LNCaP; assay: Cytotoxicity against human LNCAP cells at 5.56 to 50 uM after 48 hrs by 7-AAD dye-based flow cytometric analysis; type: cell-based
# Outline: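 LNCaP cells (RPMI 1640, 10% FBS, 37°C) exposed to compound for 48 h in 10% FBS medium; 1% DMSO as vehicle control. Viable cell count measured by flow cytometry using 7-AAD viability stain.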
# [4] = target: T2, Androgen receptor (Homo sapiens, UniProt P10275); assay: Displacement of Fluormone AL Green from androgen receptor ligand binding domain (unknown origin) after 4 hrs by fluorescence polarization assay
# T2 sequence (P10275 whole entry): T1 sequence (whole entry)
# [5] = target: T1, Androgen receptor (Homo sapiens); details: LNCaP, at 0.5 to 3 µM
inhibition [1],inhibition [2],IC50 [4] [µM],inhibition [5],SMILES,Activity [3]
Active,Active,,,O=C(O[C@H]1C(=O)C=CN(C(=O)/C=C/c2ccccc2)[C@@H]1c1ccccc1)c1ccc(Cl)cc1 (racemic),
Active,Active,,,O=C(O[C@H]1C(=O)C=CN(C(=O)/C=C/c2ccccc2)[C@@H]1c1ccccc1)C1CC1 (racemic),
Active,Active,,,O=C(O[C@H]1C(=O)C=CN(C(=O)Oc2ccccc2)[C@@H]1c1ccc2c(c1)OCO2)c1ccc(F)cc1C(F)(F)F (racemic),
90%,90%,,,O=C1C=CN(C(=O)Oc2ccccc2)[C@H](c2ccccc2)C1 (racemic),
90%,90%,,,CC(C)(C)[Si](C)(C)O[C@H]1C(=O)C=CN(C(=O)Cc2ccccc2)[C@@H]1c1ccc2c(c1)OCO2 (racemic),
Active,Active,,,O=C(Cc1ccccc1)O[C@H]1C(=O)C=CN(C(=O)/C=C/c2ccccc2)[C@@H]1c1ccccc1 (racemic),
Active,Active,,,CC(C)[C@@H]1[C@@H](OC(=O)c2ccc(F)cc2C(F)(F)F)C(=O)C=CN1C(=O)Oc1ccccc1 (racemic),
90%,90%,,,CC(C)(C)[Si](C)(C)O[C@H]1C(=O)C=CN(C(=O)Oc2ccccc2)[C@@H]1c1ccc2c(c1)OCO2 (racemic),
90%,90%,,,O=C1C=CN(C(=O)Oc2ccccc2)[C@H](c2ccc3c(c2)OCO3)[C@H]1O (racemic),
Active,Active,,,C[C@@H]1[C@@H](OC(=O)c2ccc(F)cc2C(F)(F)F)C(=O)C=CN1C(=O)Oc1ccccc1 (racemic),
Active,Active,30.1,inactive,O=C(O[C@H]1C(=O)C=CN(C(=O)/C=C/c2ccccc2)[C@@H]1c1ccccc1)c1ccc(F)cc1C(F)(F)F (racemic),Non-toxic
Active,Active,,,COc1ccc(C(=O)O[C@H]2C(=O)C=CN(C(=O)/C=C/c3ccccc3)[C@@H]2c2ccccc2)cc1 (racemic),
Active,Active,,,Cc1csc([C@@H]2[C@@H](OC(=O)c3ccc(F)cc3C(F)(F)F)C(=O)C=CN2C(=O)Oc2ccccc2)c1 (racemic),
90%,90%,,,O=C1C=CN[C@H](c2ccccc2)[C@H]1O (racemic),
Active,Active,,,CC(C)=C[C@@H]1[C@@H](OC(=O)c2ccc(F)cc2C(F)(F)F)C(=O)C=CN1C(=O)Oc1ccccc1 (racemic),
90%,90%,,,CC(C)(C)[Si](C)(C)O[C@H]1C(=O)C=CN(C(=O)Oc2ccccc2)[C@@H]1c1ccccc1 (racemic),
90%,90%,,,Cc1csc([C@@H]2[C@@H](OC(=O)N(C)c3ccccc3)C(=O)C=CN2C(=O)C2CC2)c1 (racemic),

# More lines, now with the values behind:
SMILES,inhibition [1],inhibition [2],IC50 [4] [µM],inhibition [5],Activity [3]
O=C(O[C@H]1C(=O)C=CN(C(=O)Oc2ccccc2)[C@@H]1c1ccccc1)c1ccc(F)cc1C(F)(F)F (racemic),Active,Active,,,
O=C1C=CN(C(=O)Oc2ccccc2)[C@H](c2ccccc2)[C@H]1O (racemic),90%,90%,,,
O=C1C=CN(C(=O)Oc2ccccc2)[C@H](c2ccc(-c3ccccc3)cc2)C1 (racemic),90%,90%,,,
O=C(O[C@H]1C(=O)C=CN(C(=O)/C=C/c2ccccc2)[C@@H]1c1ccccc1)c1ccccc1C(F)(F)F (racemic),Active,Active,,,
O=C(O[C@H]1C(=O)C=CN(C(=O)Oc2ccccc2)[C@@H]1c1cc(F)cc(F)c1)c1ccc(F)cc1C(F)(F)F (racemic),Active,Active,,,
O=C1C=CN(C(=O)Oc2ccccc2)[C@H](c2cccc(-c3ccccc3)c2)[C@H]1O (racemic),90%,90%,,,
O=C(/C=C/c1cccc(C(F)(F)F)c1)O[C@H]1C(=O)C=CN(C(=O)/C=C/c2ccccc2)[C@@H]1c1ccccc1 (racemic),Active,Active,,,
O=C(O[C@H]1C(=O)C=CN(C(=O)c2ccccc2)[C@@H]1c1ccccc1)c1ccc(F)cc1C(F)(F)F (racemic),90%,90%,,,
O=C1C=CN(C(=O)c2ccccc2)[C@H](c2ccccc2)[C@H]1O (racemic),90%,90%,,,
N#Cc1cccc(C(=O)O[C@H]2C(=O)C=CN(C(=O)/C=C/c3ccccc3)[C@@H]2c2ccccc2)c1 (racemic),Active,Active,,,
Cc1csc([C@@H]2[C@@H](OC(=O)N(C)c3ccccc3)C(=O)C=CN2C(=O)c2ccc(C(F)(F)F)nc2)c1 (racemic),90%,90%,,,
O=C1C=CN(C(=O)/C=C/c2ccccc2)[C@H](c2ccccc2)[C@H]1O (racemic),Active,Active,,,
Cc1csc([C@@H]2[C@@H](O)C(=O)C=CN2C(=O)Oc2ccccc2)c1 (racemic),90%,90%,,,
CC(C)(C)[Si](C)(C)O[C@H]1C(=O)C=CN(C(=O)C2CC2)[C@@H]1c1ccc2c(c1)OCO2 (racemic),90%,90%,,,
Cc1csc([C@@H]2[C@@H](OC(=O)N(C)c3ccccc3)C(=O)C=CN2C(=O)Oc2ccccc2)c1 (racemic),90%,90%,,,
N#Cc1ccc(C(=O)O[C@H]2C(=O)C=CN(C(=O)/C=C/c3ccccc3)[C@@H]2c2ccccc2)cc1 (racemic),Active,Active,,,
CC(C)(C)[Si](C)(C)O[C@H]1C(=O)C=CN[C@@H]1c1ccc2c(c1)OCO2 (racemic),90%,90%,,,
O=C(O[C@H]1C(=O)C=CN(C(=O)Oc2ccccc2)[C@@H]1c1cccc(-c2ccccc2)c1)c1ccc(F)cc1C(F)(F)F (racemic),Active,Active,,,
CC(C)(C)[Si](C)(C)O[C@H]1C(=O)C=CN(C(=O)c2ccc(C(F)(F)F)nc2)[C@@H]1c1ccc2c(c1)OCO2 (racemic),90%,90%,,,
Cc1csc([C@H]2NC=CC(=O)[C@@H]2OC(=O)N(C)c2ccccc2)c1 (racemic),90%,90%,,,

# Reference: ChEMBL document CHEMBL2440058, “Synthesis and structure-activity relationship studies of novel dihydropyridones as androgen receptor modulators” (J Med Chem, 2013)
